LMPTP inh: blocks human LMPTP phosphatase | P24666 | recombinant LMPTP-A, OMFP fluorogenic substrate, fluorescence intensity | inhibition, % at 20 µM | 360,000 tested, 0.22% active | AID 651560;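 active = compounds that cut the enzyme signal by at least half of the control window in the single-dose screen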;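 also: plate controls were DMSO wells with enzyme plus substrate for no effect and substrate without enzyme for full effect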
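Test system – LMPTP-A enzyme · Amount – LMPTP-A at 0.625 nM final in the reaction · Buffer or medium – Bis-Tris pH 6.0, DTT, detergent · Reagent – OMFP 400 µM · Doses – single 20 µM dose · Schedule – reaction 50 min, room temperature, dark · Detection – fluorescence intensity of OMFP turnover product · Evaluation – percent inhibition versus substrate-only and uninhibited controls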
Scp1 inh: blocks human Scp-1 phosphatase activity. inhibition, % at 20 µM. Q9GZU7. Recombinant Scp1, phosphopeptide, malachite green phosphate absorbance. 340,000 tested, 0.88% active. AID 493091;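 active = inhibition above about 50% at 20 µM, limit read from the data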;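 also: plate controls were DMSO wells with enzyme for no effect and wells lacking enzyme for full effect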
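System: SCP-1 catalytic domain; Reagent: Phospho 17-mer peptide substrate; Doses: one concentration, 20 µM, with 1.0% DMSO; Incubation: 45 min room-temperature reaction, 5 min colour, 30 min stabiliser; Signal: Phosphate-binding colour reagent, absorbance read at 630 nm.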
DNMT1 block: DNMT1 (human) enzyme inhibition | 360,000 tested, 0.83% active | inhibition (reported as % activation of signal), % at 10 µM | AID 588458 | DNMT1 molecular beacon, Hinp1I cleavage, fluorescence | P26358; in the data active = inhibition above about 50%
Rpn11 block: Rpn11 (human) deubiquitinase inhibition; O00487; human 26S proteasome, Ub4-pepOG fluorescence polarization; 20S core pre-blocked with epoxomicin; inhibition, % at 20 µM; 360,000 tested, 0.59% active; AID 588493;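 active = inhibition at 20 µM, scaled to each plate's controls, above about 33%, limit read from the data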
STEP inh: blocks human striatal-enriched tyrosine phosphatase | recombinant STEP, OMFP fluorogenic substrate, fluorescence | inhibition, % at 20 µM | P54829 | 360,000 tested, 0.25% active;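 active = inhibition at 20 µM, scaled per plate between control wells, above about 37%, limit read from the data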;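 also: 0% = DMSO with enzyme and substrate and 100% = substrate only without enzyme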
Target sequence (P54829 whole entry, looked up): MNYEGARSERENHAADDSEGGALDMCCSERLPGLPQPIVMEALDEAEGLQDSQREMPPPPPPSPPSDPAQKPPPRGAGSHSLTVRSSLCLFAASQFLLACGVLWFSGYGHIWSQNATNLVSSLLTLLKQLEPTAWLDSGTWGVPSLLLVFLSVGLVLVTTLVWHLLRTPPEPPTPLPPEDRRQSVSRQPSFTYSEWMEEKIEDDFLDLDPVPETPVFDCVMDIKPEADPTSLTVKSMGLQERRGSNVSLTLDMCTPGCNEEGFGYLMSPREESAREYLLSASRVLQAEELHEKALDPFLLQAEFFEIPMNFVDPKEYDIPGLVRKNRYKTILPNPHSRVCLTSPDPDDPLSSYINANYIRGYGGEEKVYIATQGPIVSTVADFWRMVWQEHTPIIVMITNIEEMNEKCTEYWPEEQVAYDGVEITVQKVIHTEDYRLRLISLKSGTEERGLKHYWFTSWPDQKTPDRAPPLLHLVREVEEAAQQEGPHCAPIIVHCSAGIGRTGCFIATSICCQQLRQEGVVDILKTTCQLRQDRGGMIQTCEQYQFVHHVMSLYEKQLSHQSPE
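Measure: Control-normalized % inhibition with plate pattern correction | Test system: STEP phosphatase, cell-free reaction | Medium: pH 6.0 Bis-Tris with DTT and Tween 20 | Technique: Fluorescence, 480/540 nm | Times: Reaction 20 min, ambient temperature | Doses: Single compound dose of 20 µM, 1% DMSO final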
An asterisk follows results filed as active; . = no result given. A selection: hits, their analogues and other compounds. The true share with any hit is near 2%.

SMILES | LMPTP inh | Scp1 inh | DNMT1 block | Rpn11 block | STEP inh
O=C(O)c1cccc(Cn2c(Cl)c(/C=N/NC(=O)c3ccccc3)sc2=O)c1 | -1 | -9 | -1 | 3 | 3
O=C1N=c2ccccc2=C1c1sc(Nc2ccc(O)cc2)nc1O | 76* | 80* | -1 | 34 | 42*
O=C(O)c1cc(S(=O)(=O)NCCN2CCNC2=O)ccc1O | -5 | -4 | -1 | -6 | -2
COc1ccc(C(=O)c2sc3nc(-c4ccccc4)ccc3c2N)cc1 | 1 | -10 | -8 | 64* | -3
OCCNc1c2ccccc2nc2ccccc12 | 19 | -8 | 59* | 2 | 6
CSc1ccc(-c2cccc3nncn23)cc1 | -1 | . | 3 | -3 | -2
O=C1C(SCCO)=C(SCCO)C(=O)c2ccccc21 | 22 | -6 | 81* | 16 | 24
Oc1ccc(Nc2nc3ccccc3nc2Nc2ccc(O)cc2)cc1 | 4 | 60* | -16 | 53* | -3
Cc1ccccc1/C=N/Nc1nc2ccccc2[nH]1 | 4 | -1 | 4 | -5 | 1
CC(=O)Nc1ccc(NC(=O)CSc2ncc(C(=O)Nc3ccccc3)c(=O)n2C)cc1 | 0 | -4 | 0 | -5 | 2
O=C1C(Nc2ccccc2)=C/C(=N/S(=O)(=O)c2cccs2)c2ccccc21 | 8 | -4 | 68* | 2 | 2
COc1cc(NCCCCCCN)c2ncccc2c1OC | 29 | -15 | 62* | 32 | 2
O=C(/C=C/c1cc[n+](CC(=O)c2ccc3cccc4c3c2CC4)cc1)c1ccc2cccc3c2c1CC3 | 54* | 17 | 102* | 119* | 19
CCCCCCCCCC[n+]1cccc2c3ccccc3ccc21 | 5 | 65* | 13 | -11 | 8
O=C(CN1C(=O)NC2(CCCCC2)C1=O)Nc1ccccc1N1CCCC1 | 1 | -4 | 0 | -6 | -1
Cc1ccc(S(=O)(=O)/N=C2/C=C(Sc3ncn[nH]3)C(=O)c3ccccc32)cc1 | 8 | 25 | 77* | 10 | 2
CC1=NNC(=O)C1CCC(=O)N/N=C/c1ccc(Cl)cc1 (stereo unspecified) | 1 | -1 | 2 | 3 | 5
Cn1c(CCN2CCN(c3ccccn3)CC2)nc2cc(NC(=O)COc3ccc([N+](=O)[O-])cc3)ccc21 | 71* | -9 | 1 | 0 | 0
CC1=C(C#N)C(=O)NC(=O)/C1=C\c1ccc(-c2cc(C)c(C)cc2[N+](=O)[O-])o1 | 3 | 78* | 13 | 7 | 5
Cc1cccc(C)c1NC(=O)CSCC(=O)c1ccc(O)c(O)c1 | 48* | -2 | 1 | -5 | -2
COc1cccc(NC(=O)CCN2C(=O)C3CC=CCC3C2=O)c1 (stereo unspecified) | -2 | 4 | 1 | 0 | -2
COCCN(CCOC)Cc1cc(=O)oc2cc(C)c(C)cc12 | 0 | . | 26 | 6 | 1
CN(C)S(=O)(=O)c1cccc(C(=O)OCC(=O)c2ccc3c(c2)NC(=O)CO3)c1 | 1 | -5 | 3 | -6 | 1
CCCCCCCN1C(Nc2ccccc2)=NC[C@@H]1Cc1ccccc1 | 3 | 3 | 58* | -11 | 2
CCN1C(=O)[C@H]2[C@H]3CN=C(SCc4ccccc4)N3[C@@](Cc3ccccc3)(C(=O)OC)[C@H]2C1=O | -2 | 7 | 1 | -2 | 1
SMILES | LMPTP inh | Scp1 inh | DNMT1 block | Rpn11 block | STEP inh
NS(=O)(=O)c1ccc(CNC(=O)Cc2ccc(S(=O)(=O)N3CCOCC3)s2)cc1 | 0 | -7 | -1 | 1 | -2
CC(=O)Oc1ccc(S(=O)(=O)c2ccc(OC(C)=O)cc2)cc1 | 1 | 7 | 1 | -5 | -1
CCCN(CCC)C1=CC(=[N+]2CCCC2)CC(C)(C)C1 | -2 | 77* | 17 | -9 | -1
CCCCNC(=O)C1(C)CCN1C(=O)c1ccc2sccc2c1 (stereo unspecified) | -1 | . | -2 | -5 | -2
Cn1cnc2c1c(=O)n(Cc1cccc(Br)c1)c(=O)n2C | -2 | -7 | -1 | -6 | -2
CCOc1ccccc1/C=C/c1nc2ccccc2[nH]c1=O | 2 | -7 | 81* | 14 | 1
O=C(CN1CCN(S(=O)(=O)c2ccc(Cl)cc2)CC1)c1ccc(O)c(O)c1 | 59* | 7 | 3 | -5 | 2

Compound activity as filed in PubChem BioAssay.
